An excerpt weighted towards active compounds, which were near 2% of everything screened.
PG9 binder: PG9 antibody binding by small molecule. TR-FRET gp120-PG9 antibody binding. inhibition, % at 6.7 µM. 360,000 tested, 0.43% active. AID 624416; in the data active = inhibition above about 8.5%
NR2E3 ag-1: activates human NR2E3 receptor | Q9Y5X4 | CHO-S Gal4-NCOR/VP16-NR2E3 two-hybrid, luciferase | inhibition of corepressor binding, % at 3.98 µM | 360,000 tested, 0.35% active | AID 602229;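 active = inhibition above the mean of all tested compounds plus 3 SD, cut at about 70% in these data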;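 note: 0% = DMSO with NR2E3 transfected cells and 100% = cells lacking NR2E3 construct; higher means lower luciferase signal from less NR2E3 corepressor binding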
Target sequence (Q9Y5X4 whole entry, looked up, the tested form may be a part): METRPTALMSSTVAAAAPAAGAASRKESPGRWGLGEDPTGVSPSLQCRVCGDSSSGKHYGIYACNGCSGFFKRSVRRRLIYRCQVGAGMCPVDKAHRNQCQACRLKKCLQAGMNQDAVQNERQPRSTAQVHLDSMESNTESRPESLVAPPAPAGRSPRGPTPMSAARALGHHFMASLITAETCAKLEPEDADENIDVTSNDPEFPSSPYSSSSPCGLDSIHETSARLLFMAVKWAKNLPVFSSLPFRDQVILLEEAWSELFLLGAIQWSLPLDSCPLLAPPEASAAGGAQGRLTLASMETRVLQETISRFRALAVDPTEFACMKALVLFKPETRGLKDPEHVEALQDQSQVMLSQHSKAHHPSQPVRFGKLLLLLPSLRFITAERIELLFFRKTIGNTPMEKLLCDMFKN
Neddylation inh: inhibitors of human cullin neddylation | P61081+Q13564 | TR-FRET cullin neddylation, biochemical | calls only at 25 µM | 360,000 tested, 0.58% active | AID 651699; in the data active = inhibition above about 36%
NR2E3 ag-2: activates human photoreceptor nuclear receptor NR2E3. GST-NR2E3/biotin-RetCOR TR-FRET, 1536-well. Q9Y5X4. inhibition of corepressor binding, % at 4.78 µM. 320,000 tested, 0.12% active. AID 2300;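 active = percent inhibition above the cutoff of mean plus 3 SD of all tested compounds, set per screening campaign, cut at about 20% in these data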;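 note: 0% = DMSO wells and 100% = biotin wells as full block of FRET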
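Format: 1536-well format; test system: GST-NR2E3 and biotin-RetCOR proteins; read-out basis: percent inhibition of TR-FRET ratio; timing: 5 h incubation at 4 °C; detection: time-resolved FRET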
Rev-erbA mod: modulates human Rev-erb alpha binding to DNA; P20393; Rev-erbα–FITC-DNA binding, fluorescence polarization, 90 min; activity, % at 10 µM; 370,000 tested, 0.79% active; AID 1259318;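 active = activity above about 14%, limit read from the data; passing the limit was not always enough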;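 note: 0% = DMSO wells with 35 nM protein and 100% = DMSO wells with 750 nM protein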
NR1D1 mod conf: confirmation of modulators of human Rev-erb alpha DNA binding; shares compounds with Rev-erbA mod; Rev-erb alpha FITC-DNA binding, fluorescence polarization, 90 min; activation, % at 25 µM; 3,000 tested, 61% active;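 active = activation at or above a set limit, or at least 3 SD above the negative control mean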;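 note: 0% = 35 nM protein with DMSO and 100% = 750 nM protein high control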
RORg counter: affects RORgamma DNA binding in a Rev-erb alpha counter-screen | AID 1259320 | IC50, µM | shares compounds with Rev-erbA mod | purified RORgamma protein-FITC-DNA binding, fluorescence polarization | 910 tested, 8% active;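 active = Compounds whose fitted half-maximal concentration for disrupting protein-DNA binding is below 10 micromolar; the record names Rev-erb in its text, so the target is in doubt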
Starred values were filed as active, the others as inactive; i = inactive; · = not tested or not shown.

SMILES	PG9 binder	NR2E3 ag-1	Neddylation inh	NR2E3 ag-2	Rev-erbA mod	NR1D1 mod conf	others
Cc1cccc(C)c1NC(=O)Nc1nnc([C@H]2C[C@H](O)[C@@H](CO)O2)s1	-2	11	i	·	-7	·
O=S(=O)(Nc1nc2ccccc2nc1NCC1CCCO1)c1ccc(F)cc1 (stereo not given)	0	2	i	4	-3	·
COc1ccc(/C=C2/SC(=O)N(CCC(=O)Nc3ccccc3)C2=O)cc1OC	-37	-5	i	0	24*	31*	RORg counter=>40
COC(=O)Nc1nc(C)c(C(=O)c2ccccc2)s1	1	-64	i	0	3	·
CCCCCCn1c2c(c(=N)c3c1CCC3)CCC2	-2	11	i	0	1	·
CC1CCCC(NC(=O)CSC2=Nc3ccccc3C3CC=NN23)C1C (stereo not given)	-1	-14	i	5	17*	0
O=C1c2ccccc2[C@@H]2C[C@@H](O)[C@H](Nc3cccc(C(F)(F)F)c3)CCN12	-2	-16	i	·	-2	·
COc1ccc(OC)c(NC(=O)c2nnn(CCc3ccccc3)c2N)c1	0	-19	i	4	-4	·
CCCCCCNC(=O)OC12CN(C(=O)OC(C)C)N(C(=O)OC(C)C)CC1(O)CN(S(=O)(=O)c1ccc(C)cc1)C2 (stereo not given)	0	26	i	·	15*	0
COc1ccc(OC)c(-c2csc(NC(=O)c3ccc4c(c3)OCO4)n2)c1	-2	-45	i	3	49*	51*	RORg counter=i
COCCN(C(=O)COC(=O)c1oc2ccc(OC)cc2c1C)c1c(N)n(Cc2ccccc2)c(=O)[nH]c1=O	-3	-27	·	3	1	·
O=[N+]([O-])c1ccc(N(c2ccccc2)c2ccccc2)cc1	6	3	i	3	44*	35*	RORg counter=>40
CCCCOC(=O)CSc1nc(N)c(C#N)c(-c2ccc(OCC)cc2)c1C#N	0	2	i	-3	49*	36*	RORg counter=>40
CCOCc1cnc(C)nc1NCC(=O)c1c(C)n(C)c2ccc(OC)cc12	0	-18	i	·	2	·
N#C/C(=C\c1ccc(N2CCOCC2)o1)C(=O)NCC1CCCO1 (stereo not given)	-17	-23	i	-5	21*	13
COc1ccc2nc(NC(=S)NC(=O)c3ccco3)sc2c1	-2	-49	i	1	-13	·
Brc1cc2c(cc1-c1nc3ccccc3s1)OCO2	2	-13	i	-2	28*	13
CC1(C)Cc2c(sc(NC(=O)c3ccccc3)c2C(=O)O)CO1	-1	-103	i	4	2	·
Cc1cc(C)n(-c2cc(N3CCOCC3)nc(-c3ccccc3)n2)n1	3	-13	i	-9	18*	24*
Cc1nc(N2CCN(c3ccccn3)CC2)c2c(C)c(C(=O)Nc3c(F)cc(F)cc3Br)sc2n1	3	-23	i	-2	46*	-3
COc1ccc(C(=O)Nc2ccc(C(F)(F)F)n(C)c2=O)cc1	-4	-25	i	-2	47*	32*	RORg counter=>40
COc1ccc(-c2cc3ncc(C(C)=O)c(C)n3n2)cc1	0	-10	i	-1	36*	13
Cc1ccc(C)c(OCCC(=O)Nc2ccc3c(c2)OCO3)c1	0	3	i	2	-5	·
C[C@@H](CO)NC(=O)c1[nH]cnc1C(=O)Nc1ccccc1	-2	·	·	·	-3	·
O=C(NCCc1ccccc1)OCc1cn(Cc2cccc(F)c2F)nn1	·	·	·	·	-7	·
SMILES	PG9 binder	NR2E3 ag-1	Neddylation inh	NR2E3 ag-2	Rev-erbA mod	NR1D1 mod conf	others
CCCc1cc(=O)oc2cc(OCC(=O)N3CCc4ccccc43)ccc12	2	-5	i	3	21*	8
Cc1cc(C)c2nc(SCC(=O)N3CCCCC3)c(C#N)cc2c1	-1	-14	i	·	27*	23*
CC(C)c1ccccc1NC(=O)[C@@H]1CCCN1S(=O)(=O)c1cccc2cccnc12	·	·	·	·	3	·
CCOc1ccc(-c2c(C)sc3nc[nH]c(=O)c23)cc1	2	-6	i	0	-2	·
O=C(CSc1nnc(-c2cccnc2)n1-c1ccccc1)Nc1ccc(OCc2ccccc2)cc1	·	·	·	·	-1	·
CCc1ccc(OCC(=O)NNC(=O)CSc2ncnc3sc(C)c(C)c23)cc1	-1	-1	i	0	26*	13
CCSc1nnc(-c2ccc(C)cc2)c2ccccc12	1	6	i	1	-2	·
CC(C)CCNc1nnnc2c1sc1nc(N3CCOCC3)c3c(c12)CC(C)(C)SC3	-1	-6	i	4	21*	5
CC(=O)Cn1c2ccccc2n2nc(CCC(=O)O)c(=O)nc12	-1	-1	·	1	-3	·
Fc1ccccc1Oc1nc(-c2ccncc2)nc2ccccc12	0	-6	i	0	33*	15
O=C(c1ccc(CSc2ccc(Cl)cc2)o1)N1CCOCC1	-1	-40	i	·	-9	·
CCCOc1ccc(F)cc1-c1cc(C(=O)NCc2cccc(C(F)(F)F)c2)[nH]n1	0	18	i	·	9	·
COC(=O)c1cc(-c2ccc3c(c2)OCO3)nc2ccccc12	2	-34	·	0	-3	·
O=C1C[C@H](c2ccc3ccccc3c2)N=C2N1/C(=C\c1ccccc1)[C@@H](c1ccccc1C(F)(F)F)N2Cc1ccc2c(c1)OCO2	·	·	·	·	4	·
CSc1ccc(SC2CN(Cc3ccc(C)cc3)S(=O)(=O)C2)cc1 (stereo not given)	2	·	·	·	25*	28*	RORg counter=>40
CSc1ccccc1-c1nnc(-c2ccc(Cl)c(Cl)c2)o1	0	-25	i	2	47*	51*	RORg counter=>40
CCOC(=O)c1c(-c2ccccc2)csc1NC(=O)/C(C#N)=C/c1ccc(O)c(OC)c1	2	-1	i	-2	26*	36*	RORg counter=>40
CCCCNC(=O)C[C@H]1C(=O)N(CCCOC)C2=CCCCC[C@]21C(=O)OC	·	·	·	·	1	·
c1ccc(Cn2nnc3c(NCCN4CCOCC4)ncnc32)cc1	-1	1	i	-1	-4	·
Brc1nc(-c2ccccc2)nc(-c2ccccc2)c1Br	0	-24	i	5	65*	685*	RORg counter=i
CCCS(=O)(=O)Nc1cccc(-c2nc3cccnc3s2)c1	-2	-23	i	2	8	·
